# Paper PMC6467728 (Journal of medicinal chemistry, 2019)
# “Also recorded” adds a separate entry of the source. Read-outs that look alike come from different tables or passages of the source.
# Legend:
# [1] = system: IP6K / IPMK activity (InsP7, InsP5, InsP6 levels) in HCT116 cells; format: cell-based, human
# IP6K = conditions: prior report; cited from earlier work
# [2] = cited from earlier work
# [3] = system: IP6K activity (InsP levels) in HEK293 cells; test: HPLC analysis of InsP5, InsP6 and InsP7 levels in HEK293 cells; format: cell-based; conditions: HEK293, 2.5 µM, 3.5 h
# Procedure, shortened: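 HEK293 cells were labeled with [³H]inositol (20 µCi/ml), then treated 3.5 h with 2.5 µM test compound in DMSO (0.1% final) or vehicle. Cells were quenched with perchloric acid, and extracted [³H]InsP5, InsP6 and InsP7 were resolved by CarboPac HPLC. Values are means ± standard errors, n=3; one-way ANOVA (Dunnett) vs DMSO control.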
# [4] = system: AKT activity in HCT116 cells; test: AKT activity; format: cell-based, human; conditions: 3 h
# Procedure, shortened: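 HCT116 cells, 1 day post-confluent, were exposed 3 h to 10 µM TNP, 2.5 µM test compound or DMSO vehicle (0.1% final). Cells were PBS-washed and lysed in cold Tris-HCl pH 7.4 buffer with 1% Triton X-100 plus protease-phosphatase inhibitors. Blots of 20 µg protein were probed for T308 p-AKT and total AKT. The p-AKT/total ratio was normalized to the gel sum; means ± standard errors, n=5, Dunnett ANOVA.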
# [5] = system: AKT activity in 3T3-L1 preadipocytes; test: AKT activity; format: cell-based; conditions: 3 h
# Procedure, shortened: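 Lysates were made in ice-cold Tris-HCl pH 7.4/NaCl/1% Triton X-100 with protease-phosphatase inhibitors and cleared at 4 °C. Blots of 20 µg protein were probed for p-AKT T308 and total AKT. Ratios were normalized to the per-gel sum; n=3, Dunnett ANOVA vs DMSO.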
# hIP6K2 = target: T1, hIP6K2 (Homo sapiens, UniProt Q9UHH9); test: hIP6K2 Adapta TR-FRET kinase assay; format: biochemical; conditions: for fold higher IC50 against hIP6K2 compared to 3: relative to compound 3; for fold higher IC50 against hIP6K2 compared to 5: relative to compound 5
# T1 sequence (Q9UHH9 1-426): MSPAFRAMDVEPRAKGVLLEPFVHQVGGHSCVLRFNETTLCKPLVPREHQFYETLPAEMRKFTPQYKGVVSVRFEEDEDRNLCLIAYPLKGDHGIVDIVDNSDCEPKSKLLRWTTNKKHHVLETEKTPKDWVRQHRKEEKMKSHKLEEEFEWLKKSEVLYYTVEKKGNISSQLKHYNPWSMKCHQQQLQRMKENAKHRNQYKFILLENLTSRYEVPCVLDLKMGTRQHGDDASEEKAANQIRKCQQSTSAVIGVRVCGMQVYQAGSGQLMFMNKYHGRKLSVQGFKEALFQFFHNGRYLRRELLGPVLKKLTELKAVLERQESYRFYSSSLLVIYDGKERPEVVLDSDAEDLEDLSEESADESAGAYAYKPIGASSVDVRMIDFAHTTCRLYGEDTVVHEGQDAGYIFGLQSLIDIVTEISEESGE
# hIPMK = hIPMK (Homo sapiens, UniProt Q8NFU5); test: hIPMK Adapta TR-FRET kinase assay; format: biochemical; conditions: for fold higher IC50 (reduction in inhibitory activity) against hIPMK compared to 2: relative to compound 2
# Chain of hIPMK (Q8NFU5 whole entry): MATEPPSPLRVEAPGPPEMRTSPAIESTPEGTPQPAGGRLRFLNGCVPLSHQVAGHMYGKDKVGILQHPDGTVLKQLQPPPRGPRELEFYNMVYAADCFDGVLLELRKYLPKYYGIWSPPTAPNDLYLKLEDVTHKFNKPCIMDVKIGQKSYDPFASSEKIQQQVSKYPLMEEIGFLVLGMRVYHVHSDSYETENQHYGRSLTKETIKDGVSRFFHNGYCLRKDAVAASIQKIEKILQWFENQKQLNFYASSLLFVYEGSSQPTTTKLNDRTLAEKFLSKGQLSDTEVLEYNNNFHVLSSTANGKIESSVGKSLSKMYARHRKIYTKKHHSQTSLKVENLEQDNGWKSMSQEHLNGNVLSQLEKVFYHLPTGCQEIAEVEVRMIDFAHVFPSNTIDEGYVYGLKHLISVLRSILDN
smiles,measurement,setting,value
"O=c1c(O)c(-c2cc(O)c(O)c(O)c2)oc2cc(O)cc(O)c12 [Compound 1, Myricetin]",effect on InsP5 levels,"[1]; HCT116, 2.5 µM, 3.5 hr",not significantly affected
same,effect on InsP6 levels,"[1]; HCT116, 2.5 µM, 3.5 hr",not significantly affected
same,effect on InsP7 synthesis / levels,"[1]; HCT116, 2.5 µM, 3.5 hr",inhibited InsP7 synthesis; also recorded: only slightly altered InsP7 levels
same,inhibition of IP6K,IP6K,inhibitor
"O=c1c(O)c(-c2ccc(O)c(O)c2)oc2cc(O)cc(O)c12 [Compound 2, Quercetin]",concentration recorded in the human small intestine and colon,[2],2.5 µM
same,concentration in serum,[2]; even after dietary supplementation,≤ 1 µM
same,effect on InsP7 synthesis / levels,"[1]; HCT116, 2.5 µM, 3.5 hr",inhibited InsP7 synthesis
same,effect on InsP5,"[1]; HCT116, 2.5 µM, time course",without significantly impacting
same,effect on InsP6,"[1]; HCT116, 2.5 µM, time course",without significantly impacting
same,reduction of InsP7 levels,"[1]; HCT116, 2.5 µM, time course",50 – 70%
same,time of greatest diminution in cellular InsP7 content,"[1]; HCT116, 2.5 µM, time course",30 min
same,total DPM of InsP7 peak,"[1]; HCT116, 10 μM, 3.5 h, representative HPLC, control 2160",195 DPM
same,total DPM of InsP5 peak,"[1]; HCT116, 10 μM, 3.5 h, representative HPLC, control 14677","10,989 DPM"
same,total DPM of InsP6 peak,"[1]; HCT116, 10 μM, 3.5 h, representative HPLC, control 36,327",39521 DPM
same,effect on InsP6 levels,"[1]; HCT116, 10 µM, 3.5 hr",not affected
same,reduction of InsP5 levels,"[1]; HCT116, 10 µM, 3.5 hr",approx. 25%
same,"effect on InsP7 levels, dose dependence","[1]; HCT116, 1–10 µM, 3.5 hr",dose-dependent reductions in InsP7 levels
same,effect on InsP5 levels,[3],not affected
same,effect on InsP6 levels,[3],not affected
same,effect on InsP7 levels,[3],reduced InsP7 levels
same,effect upon AKT activity (p-AKT T308 / total AKT),"[4]; HCT116, 2.5 µM",did not observe any statistically-significant effect
same,inhibition of IP6K,IP6K,no inhibitory effect was observed
same,effect upon AKT activity (p-AKT T308 / total AKT),"[5]; 3T3-L1, 2.5 µM",increased
"O=c1cc(-c2ccc(O)c(O)c2)oc2cc(O)cc(O)c12 [Compound 3, Luteolin]",fold higher IC50 against hIP6K2 compared to 2,hIP6K2; relative to compound 2,1.9 fold
same,effect on InsP7 synthesis / levels,"[1]; HCT116, 2.5 µM, 3.5 hr",inhibited InsP7 synthesis
same,effect on InsP5 levels,[3],not affected
same,effect on InsP6 levels,[3],not affected
same,effect on InsP7 levels,[3],reduced InsP7 levels
same,effect upon AKT activity (p-AKT T308 / total AKT),"[4]; HCT116, 2.5 µM",did not observe any statistically-significant effect
same,fold higher IC50 (reduction in inhibitory activity) against hIPMK compared to 2,hIPMK,2.4- to 3 fold
same,effect upon AKT activity (p-AKT T308 / total AKT),"[5]; 3T3-L1, 2.5 µM",increased
"O=c1c(O)c(-c2ccc(O)cc2)oc2cc(O)cc(O)c12 [Compound 4, Kaempferol]",fold higher IC50 against hIP6K2 compared to 2,hIP6K2; relative to compound 2,3.6 fold
same,effect on InsP5 levels,"[1]; HCT116, 2.5 µM, 3.5 hr",not significantly affected
same,effect on InsP6 levels,"[1]; HCT116, 2.5 µM, 3.5 hr",not significantly affected
same,effect on InsP7 synthesis / levels,"[1]; HCT116, 2.5 µM, 3.5 hr",inhibited InsP7 synthesis
same,fold higher IC50 (reduction in inhibitory activity) against hIPMK compared to 2,hIPMK,2 fold
"O=c1cc(-c2ccc(O)cc2)oc2cc(O)cc(O)c12 [Compound 5, Apigenin]",fold higher IC50 against hIP6K2 compared to 2,hIP6K2; relative to compound 2,10 fold
"COc1cc(-c2oc3cc(O)cc(O)c3c(=O)c2O)ccc1O [Compound 6, Isorhamnetin]",effect on InsP5 levels,"[1]; HCT116, 2.5 µM, 3.5 hr",not significantly affected
same,effect on InsP6 levels,"[1]; HCT116, 2.5 µM, 3.5 hr",not significantly affected
same,effect on InsP7 synthesis / levels,"[1]; HCT116, 2.5 µM, 3.5 hr",inhibited InsP7 synthesis
"COc1ccc(-c2cc(=O)c3c(O)cc(O)cc3o2)cc1O [Compound 7, Diosmetin]",effect on InsP7 synthesis / levels,"[1]; HCT116, 2.5 µM, 3.5 hr",inhibited InsP7 synthesis; also recorded: most effective inhibitor of InsP7 levels
same,effect on InsP5,"[1]; HCT116, 2.5 µM, time course",no effect
same,effect on InsP6,"[1]; HCT116, 2.5 µM, time course",did not significantly alter
same,effect on InsP7 synthesis,"[1]; HCT116, 2.5 µM, time course",most sustained inhibition of InsP7 synthesis
same,reduction in IP6K activity,"[1]; intact HCT116 cells, 2.5 µM",> 70%
same,effect on InsP5 levels,[3],not affected
same,effect on InsP6 levels,[3],not affected
same,effect on InsP7 levels,[3],reduced InsP7 levels
same,effect upon AKT activity (p-AKT T308 / total AKT),"[4]; HCT116, 2.5 µM",did not observe any statistically-significant effect
same,effect upon AKT activity (p-AKT T308 / total AKT),"[5]; 3T3-L1, 2.5 µM",increased
"O=c1cc(-c2ccc(O)c(O)c2)oc2cccc(O)c12 [Compound 9, 5,3’,4’-Trihydroxyflavone]",fold higher IC50 against hIP6K2 compared to 3,hIP6K2,6 fold
"COc1cc(O)c2c(=O)cc(-c3ccc(O)cc3)oc2c1 [Compound 10, Genkwanin]",fold higher IC50 against hIP6K2 compared to 5,hIP6K2,3 fold
"COc1cc(O)c2c(=O)c(O)c(-c3ccc(O)c(O)c3)oc2c1 [Compound 11, Rhamnetin]",fold higher IC50 against hIP6K2 compared to 2,hIP6K2; relative to compound 2,2.6 fold
same,fold increase in selectivity for hIP6K2 (vs hIPMK) compared to 2,hIP6K2; relative to compound 2,2.4 fold
same,effect on InsP5 levels,"[1]; HCT116, 2.5 µM, 3.5 hr",not significantly affected
same,effect on InsP6 levels,"[1]; HCT116, 2.5 µM, 3.5 hr",not significantly affected
same,effect on InsP7 synthesis / levels,"[1]; HCT116, 2.5 µM, 3.5 hr",inability of 11 to reduce InsP7
same,fold higher IC50 (reduction in inhibitory activity) against hIPMK compared to 2,hIPMK,6 fold
"O=C1C[C@@H](c2ccc(O)c(O)c2)Oc2cc(O)cc(O)c21 [Compound 16, Eriodictyol]",fold higher IC50 against hIP6K2 compared to 3,hIP6K2,19 fold
same,fold loss of activity against hIPMK compared to 3,hIPMK; relative to compound 3,> 5.5 fold
"O=C1C[C@@H](c2ccc(O)cc2)Oc2cc(O)cc(O)c21 [Compound 17, Naringenin]",fold higher IC50 against hIP6K2 compared to 5,hIP6K2,at least 4 fold
"O=[N+]([O-])c1ccc(CNc2nc(NCc3cccc(C(F)(F)F)c3)nc3[nH]cnc23)cc1 [TNP, N2-(m-(trifluoromethyl)benzyl) N6-(p-nitrobenzyl)purine, reference compound]",effect upon AKT activity (p-AKT T308 / total AKT),"[4]; HCT116, 10 µM TNP",did not affect AKT activity
same,effect upon AKT activity (p-AKT T308 / total AKT),"[5]; 3T3-L1, 1 µM TNP",increased
